From PubChem BioAssay AID463172 (The Scripps Research Institute Molecular Screening Center, 2010) come the findings set out here.

For this test, the system named is HEK293T RORa/G6PC promoter luciferase, 20 h. In words: RORa-driven G6PC promoter inhibitors, potency, late-stage follow-up, counter-screen for RORA inverse agonist project, cell-based, luminescence, dose response (AID 463172). Summed up: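 Assay system – HEK293T cells transfected with full-length RORa, SRC-2 coactivator, G6PC promoter-luciferase · Timing – 20 h compound exposure after 24 h bulk transfection · Detection – luciferase luminescence · Benchmarks – DMSO vehicle-treated cells as normalization reference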
(The purpose of a counterscreen is to sort out artefacts and off-target activity.)

Broadly, the IC50 is the concentration that gives 50% inhibition. For the molecule `O=S(=O)(Nc1ccc(C(O)(C(F)(F)F)C(F)(F)F)cc1)c1cccs1`, the IC50 is 1.4 µM.
